# High-throughput results (PubChem)
# Shown are actives, neighbours in structure and some others; about 2% of the full set was active somewhere.
# MIN6 prolif = MIN6 beta-cell proliferation induction | MIN6 cells proliferation, ATPlite luminescence, 48 h; cells starved in 0.2% serum; 100% = growth in 10% serum | proliferation, % at 10 µM | hit rate 0.29% among 330,000 | AID 2380;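 active = compounds whose signal lies at least 3.5 SD above the mean of all wells on their plate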;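 note: 0% = DMSO-treated cells in low-serum medium and 100% = 10% serum control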
# IMP-1 inh = blocks Pseudomonas aeruginosa IMP-1 metallo-beta-lactamase. inhibition, % at 5.6 µM. purified IMP-1, nitrocefin hydrolysis, epi-absorbance fluorescence. hit rate 0.45% among 290,000;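 active = inhibition above the mean plus 3 SD of all compounds in the same screening run, cut at about 4.5% in these data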;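 note: 0% = IMP-1 with DMSO and 100% = DMSO wells lacking enzyme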
#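 Test system: recombinant IMP-1 enzyme, purified / Medium: HEPES buffer pH 7.1 with ZnSO4 and Brij 35 / Doses: single dose, 5.6 µM / Times: 25 °C, 15 min preincubation, 25 min reaction / Detection: Epi-absorbance via hydrolysed-nitrocefin quenching of white-plate fluorescence, 480/530 nm, EDTA stop / Evaluation: percent inhibition from optical density relative to buffer-blank wells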
# HKDC1 inh = inhibitors of human hexokinase HKDC1; Q2TB90; inhibition, % at 20 µM; recombinant HKDC1, G6PDH/diaphorase resazurin coupled fluorescence; AID 493160; hit rate 0.16% among 340,000;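 active = inhibition above about 35% when tested at 20 µM, limit read from the data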;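 note: plate controls were DMSO wells with enzyme for no effect and DMSO wells lacking enzyme for full effect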
# Target sequence (Q2TB90 whole entry, looked up): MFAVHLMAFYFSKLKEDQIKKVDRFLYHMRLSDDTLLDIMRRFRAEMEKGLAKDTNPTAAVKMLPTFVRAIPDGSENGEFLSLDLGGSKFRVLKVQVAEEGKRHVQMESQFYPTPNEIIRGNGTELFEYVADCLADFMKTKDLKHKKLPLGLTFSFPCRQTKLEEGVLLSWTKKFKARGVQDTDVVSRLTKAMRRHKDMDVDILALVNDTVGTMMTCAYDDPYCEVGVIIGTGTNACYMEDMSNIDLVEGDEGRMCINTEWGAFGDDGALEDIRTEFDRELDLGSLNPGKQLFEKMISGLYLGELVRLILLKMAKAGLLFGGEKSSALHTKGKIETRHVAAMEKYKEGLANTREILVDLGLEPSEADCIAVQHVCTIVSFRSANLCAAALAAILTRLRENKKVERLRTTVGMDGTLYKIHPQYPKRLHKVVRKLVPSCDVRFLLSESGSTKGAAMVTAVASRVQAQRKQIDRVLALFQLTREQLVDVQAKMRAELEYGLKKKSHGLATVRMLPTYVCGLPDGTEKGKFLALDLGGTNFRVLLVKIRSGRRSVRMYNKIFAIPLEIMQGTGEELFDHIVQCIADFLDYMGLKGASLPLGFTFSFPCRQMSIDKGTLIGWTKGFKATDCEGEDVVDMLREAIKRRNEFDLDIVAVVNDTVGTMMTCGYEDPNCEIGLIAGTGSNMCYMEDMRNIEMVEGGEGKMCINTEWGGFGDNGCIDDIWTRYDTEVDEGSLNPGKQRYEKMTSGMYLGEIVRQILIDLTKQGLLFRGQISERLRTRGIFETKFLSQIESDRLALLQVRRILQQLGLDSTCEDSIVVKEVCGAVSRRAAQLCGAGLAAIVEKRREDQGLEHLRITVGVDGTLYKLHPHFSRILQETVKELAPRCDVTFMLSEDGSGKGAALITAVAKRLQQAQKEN
#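 Material – in-house recombinant HK5 (HKDC1) enzyme · Quantity – HKDC1 at 5 µg/mL · Buffer or medium – pH 8.0 Tris buffer with 10 mM MgCl2 · Reagent – glucose with 1 mM ATP · Dosing – single 20 µM dose · Times – reaction time 90 min, room temperature, protected from light · Technique – resorufin fluorescence at 613 nm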
# PvdQ acylase = P. aeruginosa PvdQ acylase inhibition; purified PvdQ acylase, fluorescence plate reader; hit rate 0.063% among 340,000; inhibition, % at 10 µM; in the data active = inhibition above about 30%, passing the limit was not always enough;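 note: 0% = vehicle neutral wells and 100% = reference inhibitor wells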
# ATG4B inh = blocks human ATG4B protease cleavage of LC3 substrate; hit rate 0.51% among 340,000; AID 504462; ATG4B cleavage of LC3-PLA2, NBD-HPC fluorescence, 1 h; inhibition, % at 8.33 µM; in the data active = inhibition above about 40%
# VIM-2 inhibitor = blocks Pseudomonas aeruginosa VIM-2 metallo-beta-lactamase | purified VIM-2, nitrocefin hydrolysis, epi-absorbance fluorescence | inhibition, % at 5.6 µM | hit rate 0.89% among 290,000 | AID 1527;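 active = inhibition above the mean of all tested compounds plus 3 SD, cutoff set per screening run, cut at about 7.5% in these data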;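 note: red hydrolysis product quenches plate fluorescence so inhibitors raise well fluorescence; 0% = enzyme with DMSO and 100% = DMSO without enzyme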
# Starred values were filed as active, the others as inactive; x = no result given.
SMILES,MIN6 prolif,IMP-1 inh,HKDC1 inh,PvdQ acylase,ATG4B inh,VIM-2 inhibitor
O=C(Nc1ccccc1)c1ccc2nc(-c3ccco3)c(-c3ccco3)nc2c1,-2,-1,30,0,17,-3
Cc1ccc(/C=C(\CCC(=O)O)c2nc3ccccc3s2)cc1[N+](=O)[O-],0,-1,11,0,20,8.8*
CC1CCCCN1C(=O)c1cc2c(=O)n3ccccc3nc2s1 (stereo not drawn),-1,-1,4,-19,-3,1
CCN1CCN(c2nc(-c3ccccc3Cl)nc3ccccc23)CC1,-3,-2,-5,-8,5,-3
COc1cccc(/C=C2/Sc3ccc(C(=O)NCCN4CCCC4)cc3NC2=O)c1,-4,-3,-3,5,9,11*
CCC(=O)NCCc1nc2cc(NC(=O)c3ccco3)ccc2n1C,0,-2,-5,-4,-5,-3
Cc1ccc(Cc2nnc3n(-c4cccc(C)c4)nc(C(=O)c4ccccc4)n3c2=O)cc1,-5,-4,2,-6,-6,-1
Cc1c(O)c(CN2CCCC2)cc2c1oc(=O)c1ccccc12,0,0,-2,-11,1,9.0*
CCN(CC)c1ccc2c(c1)OC(N)=C(C#N)C2c1cccnc1 (stereo not drawn),0,9.6*,10,-8,-9,6
COCC1CCCN(C(=O)c2ccc3nc(Cc4cccc(Cl)c4)oc3c2)C1 (stereo not drawn),-1,-2,-7,-11,13,0
COc1cc2cc(CN(CCCN3CCOCC3)C(=O)Nc3ccc(F)cc3)c(=O)[nH]c2cc1OC,-1,0,-11,-10,-6,8.8*
O=C(NCCCN1CCOCC1)c1cc2nc(-c3ccco3)cc(C(F)(F)F)n2n1,0,-2,-1,6,-3,12*
COc1ccc(NC(=O)CCC(=O)Nc2nnc(C(F)(F)F)s2)c(OC)c1,-2,4.9*,-4,-4,-6,-3
CCNC(=O)COc1ccc(CC)cc1,3,-2,-12,-5,30,-3
COc1ccc(Cn2c(O)c(C=Nc3ccccc3C(=O)O)c3ccccc3c2=O)cc1,-4,-1,26,-12,17,1
CC[C@H](C)[C@@H](CN[C@H](C)CNC)NCCC(c1ccccc1)c1ccccc1,-9,-2,-7,-9,-5,-2
O=[N+]([O-])c1ccc(C2=NN(c3ccccc3)C(c3ccco3)C2)cc1 (stereo not drawn),x,6.6*,1,-9,5,3
CCOC(=O)/C=C(\C)Sc1cc(=O)oc2ccccc12,-1,-3,5,49*,-7,2
O=C(NCCCn1ccnc1)C(=O)NCC1OCCN1S(=O)(=O)c1ccc(F)cc1 (stereo not drawn),-1,10*,-5,4,-6,-2
CC1=CN2C(=N)/C(=C/c3ccc(Sc4ccc(Cl)cc4)o3)C(=O)N=C2S1,0,-3,-2,2,25,-2
Cn1c(SCC(=O)n2c3c(c4ccccc42)CCCC3)nnc1-c1ccccc1,-1,1,4,-13,-3,8.7*
OCC[C@@H]1C[C@H](O)[C@@H](O)[C@@]2(CCc3ccccc3O2)O1,4,-2,-9,0,12,-1
Cc1ccc2c(C)ccc(O)c2n1,-6,-3,3,-1,-4,-6
CC1CN(Cc2ccccc2)C(=O)N(c2ccccc2)C1=O (stereo not drawn),x,x,-5,-2,-10,x
Cc1nnc(SCC(=O)n2c3c(c4ccccc42)CCCC3)s1,-1,-1,2,-7,-2,9.8*
SMILES,MIN6 prolif,IMP-1 inh,HKDC1 inh,PvdQ acylase,ATG4B inh,VIM-2 inhibitor
O=C1C=CC(=O)N1,-8,x,-2,-2,-2,x
CC(O)CNc1nc(N)[nH]c(=O)c1N=Nc1ccccc1 (stereo not drawn),x,x,-4,-10,-5,x
CN(C)CCC(=O)N1C/C(=C/c2ccccc2)C(=O)/C(=C\c2ccccc2)C1,x,x,12,-5,17,x
CCOC(=O)C1CCCN(C2=C(NS(=O)(=O)c3ccc(Br)cc3)C(=O)c3ccccc3C2=O)C1 (stereo not drawn),-7,1,15,-14,-2,8.2*
COCC(=O)Oc1c(S(=O)(=O)c2ccc(C)cc2)c(C)nn1-c1ccccc1,-2,-2,0,34*,4,-1
COc1ccc(-c2nc3c(c(SCC(=O)N4CCOCC4)n2)COC(C)(C)C3)cc1,-3,-4,2,17,-9,-4
O=C(NC(Cc1ccccc1)C(=O)O)OCc1ccccc1 (stereo not drawn),-2,-2,6,-5,6,-2
Cn1c(SCC(=O)Nc2ccc3c(c2)OCO3)nnc1C(F)(F)F,0,x,-1,3,-3,x
NC(=O)C(=O)N/N=C/c1c2ccccc2cc2ccccc12,1,-2,-3,3,3,1
CC(C)CNC(=O)COC(=O)c1c2c(nc3ccccc13)/C(=C/c1cccs1)CC2,x,6.7*,16,-9,0,4
C#CC[N+](C)(C)CCN1C(=O)C2C(c3ccccc3)C=CC(c3ccccc3)C2C1=O (stereo not drawn),-3,-1,1,-9,-1,-2
OCCCNc1c2ccccc2nc2ccccc12,3,-1,4,9,7,8.3*
COc1ccc(-c2ccc3c(c2)S(=O)(=O)c2cccc(C(=O)N4CCN(c5c(Cl)cncc5Cl)CC4)c2C3=O)cc1OC,-1,x,-3,5,1,x
Cc1cc(C)cc(N2C(=O)CC(Sc3nnnn3-c3ccccc3)C2=O)c1 (stereo not drawn),-6,7.2*,-7,9,-10,-2
CNc1ncc(C(=O)c2ccc(F)cc2)s1,10*,-3,-6,-2,-4,-3
O=C(CSc1nnc(NC(=O)c2cccc(Cl)c2)s1)NCC1CCCO1 (stereo not drawn),-3,-2,-3,-13,-1,8.6*
COc1cccc2sc3ccc(C#CC4(N)CCCCC4)cc3c(=O)c12,-8,-2,9,-17,-10,9.0*
CN1CCN(c2nnc(-c3ccc(Cl)cc3)c3ccccc23)CC1,-1,-2,-5,-14,-15,10*
O=C(O)c1ccc(Nc2c3ccccc3nc3ccccc23)cc1,-3,-1,2,-17,2,-2
CCN1CCc2c(sc(NC(=O)c3ccc(S(=O)(=O)N4CCCC4)cc3)c2C(=O)NC)C1,-6,0,1,-3,-12,8.7*
